Assay results reported in ChEMBL document CHEMBL1149551, “Novel selective PPARdelta agonists: optimization of activity by modification of alkynylallylic moiety” (Bioorg Med Chem Lett, 2007).

Columns and labels:
[1] = target: T1, Peroxisome proliferator-activated receptor alpha (Homo sapiens, UniProt Q07869); assay: Agonist activity at human PPARalpha by transactivation assay; format: functional
T1 sequence (Q07869 whole entry): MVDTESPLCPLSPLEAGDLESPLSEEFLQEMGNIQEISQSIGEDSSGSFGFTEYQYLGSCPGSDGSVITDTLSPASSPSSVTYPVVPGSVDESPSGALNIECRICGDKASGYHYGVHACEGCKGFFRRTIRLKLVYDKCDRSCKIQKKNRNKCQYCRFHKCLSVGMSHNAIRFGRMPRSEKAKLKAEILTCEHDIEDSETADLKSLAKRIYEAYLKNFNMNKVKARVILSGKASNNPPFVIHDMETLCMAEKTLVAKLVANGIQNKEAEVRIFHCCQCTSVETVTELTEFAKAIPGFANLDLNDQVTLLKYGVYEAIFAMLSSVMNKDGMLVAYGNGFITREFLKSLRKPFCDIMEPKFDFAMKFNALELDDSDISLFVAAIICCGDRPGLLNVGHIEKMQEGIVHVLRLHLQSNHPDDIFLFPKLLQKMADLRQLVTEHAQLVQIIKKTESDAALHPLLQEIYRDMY

[2] = target: T2, Peroxisome proliferator-activated receptor alpha (Homo sapiens) (UniProt Q07869); assay: Agonist activity at human PPARalpha by transactivation assay relative to NNC 61-4655; format: functional
T2 sequence (whole entry): T1 sequence (Q07869 whole entry)
In short: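 Transactivation run in at least three separate experiments, each at five or more concentrations from 0.001 to 30 µM. EC50 is the concentration giving half of the compound's own maximal activity, reported as the mean. Efficacy is given relative to the maximal activity of the reference PPARα agonist.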

[3] = target: T3, Peroxisome proliferator-activated receptor delta (Homo sapiens, UniProt Q03181)
T3 sequence (Q03181 whole entry): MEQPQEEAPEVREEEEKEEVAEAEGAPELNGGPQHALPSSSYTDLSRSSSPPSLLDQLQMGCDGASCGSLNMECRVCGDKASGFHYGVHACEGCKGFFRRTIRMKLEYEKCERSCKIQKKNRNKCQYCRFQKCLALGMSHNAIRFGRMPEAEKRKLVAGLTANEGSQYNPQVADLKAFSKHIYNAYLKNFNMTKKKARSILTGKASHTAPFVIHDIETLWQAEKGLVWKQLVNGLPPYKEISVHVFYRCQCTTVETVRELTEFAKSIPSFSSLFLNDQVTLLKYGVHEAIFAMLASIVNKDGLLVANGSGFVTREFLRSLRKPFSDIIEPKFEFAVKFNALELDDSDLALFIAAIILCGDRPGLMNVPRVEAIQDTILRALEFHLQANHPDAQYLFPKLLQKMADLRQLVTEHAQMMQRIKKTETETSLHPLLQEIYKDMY

[4] = target: T4, Peroxisome proliferator-activated receptor gamma (Homo sapiens, UniProt P37231); format: functional
T4 sequence (P37231 whole entry): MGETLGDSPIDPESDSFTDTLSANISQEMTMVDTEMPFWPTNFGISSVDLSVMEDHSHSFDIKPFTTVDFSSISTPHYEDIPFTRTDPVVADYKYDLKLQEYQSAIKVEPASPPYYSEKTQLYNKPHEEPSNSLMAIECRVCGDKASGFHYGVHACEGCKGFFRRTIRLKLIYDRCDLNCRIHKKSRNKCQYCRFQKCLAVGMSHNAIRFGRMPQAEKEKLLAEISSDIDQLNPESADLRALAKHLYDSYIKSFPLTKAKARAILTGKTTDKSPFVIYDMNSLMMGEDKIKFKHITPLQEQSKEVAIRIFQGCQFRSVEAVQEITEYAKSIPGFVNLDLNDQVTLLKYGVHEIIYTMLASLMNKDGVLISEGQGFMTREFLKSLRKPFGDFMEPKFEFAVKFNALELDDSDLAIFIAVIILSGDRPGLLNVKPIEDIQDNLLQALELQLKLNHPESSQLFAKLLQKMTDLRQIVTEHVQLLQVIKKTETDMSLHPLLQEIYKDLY

SMILES	EC50 [1] [µM]	%max [2] [%]	EC50 [3] [µM]	EC50 [4] [µM]
Cc1cc(OC/C=C\C(C#Cc2ccccn2)c2ccc(Br)cc2)ccc1OCC(=O)O (stereo unspecified)	> 10	> 22	0.24	
CN(CCOc1ccc(CC2SC(=O)NC2=O)cc1)c1ccccn1 (stereo unspecified)		> 24		
Cc1cc(SC/C=C/C#Cc2ccccc2)ccc1OCC(=O)O	14		12.1	
Cc1cc(OC/C=C\C(C#Cc2ccccc2)c2cnc3ccccc3c2)ccc1OCC(=O)O (stereo unspecified)	4.1	33		6.6
Cc1ccc(-c2ccc(/C(C#Cc3ccccc3)=C/COc3ccc(OCC(=O)O)c(C)c3)cc2)s1	> 10	> 60		> 10
CCO[C@@H](Cc1ccc(OC/C=C/C#Cc2ccccc2)cc1)C(=O)O	0.01		6.4	2.6
Cc1cc(SC/C=C\C(C#Cc2ccccc2)c2ccc(Br)cc2)ccc1OCC(=O)O (stereo unspecified)	> 10	> 24	0.16	> 10
CCO[C@@H](Cc1ccc(OC/C=C(\C#Cc2ccccc2)c2ccccc2)cc1)C(=O)O	> 10			> 10
Cc1cc(OC/C=C(\C#Cc2ccccc2)c2ccccc2)ccc1OCC(=O)O		< 10		
COc1ccc(C#CC(/C=C\CSc2ccc(OCC(=O)O)c(C)c2)c2ccc(-c3ccccc3)cc2)cc1 (stereo unspecified)	> 10	> 58	0.011	> 10
Cc1ccc(C#CC(/C=C\COc2ccc(OCC(=O)O)c(C)c2)c2ccc(Br)cc2)s1 (stereo unspecified)	> 10	> 15	0.22	
Cc1cc(OC/C=C\C(C#Cc2ccc(C(F)(F)F)cc2)c2ccc(Br)cc2)ccc1OCC(=O)O (stereo unspecified)	> 10	> 19	0.13	
Cc1cc(SCc2sc(-c3ccc(C(F)(F)F)cc3)nc2C)ccc1OCC(=O)O		68		
Cc1cc(OC/C=C(\C#Cc2ccccc2)c2ccc(Br)cc2)ccc1OCC(=O)O		< 10		
Cc1cc2cc(C(C#Cc3ccc(F)cc3)/C=C\COc3ccc(OCC(=O)O)c(C)c3)ccc2o1 (stereo unspecified)	> 10	> 41		> 10
Cc1cc2cc(C(C#Cc3ccc(C)s3)/C=C\COc3ccc(OCC(=O)O)c(C)c3)ccc2o1 (stereo unspecified)	5.8	< 10	0.15	> 10
